Assay results published in ChEMBL document CHEMBL1122207, “Antitumor agents. 2. Bisguanylhydrazones of anthracene-9,10-dicarboxaldehydes” (1982).

What was measured:
Type in all cases: functional
Mus musculus [1] = experiment: Percent increase in median life span of BDF1 mice with B-16 melanoma at dose 6 mg/kg administered intraperitoneally; conditions: BDF1, B16, ip, route intraperitoneal
How it was run: (§1)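 BDF1 mice were implanted ip with a homogenate from 0.05 g of B-16 melanoma. Ip dosing ran on days 1-9, starting 24 h after implant, in dose-response studies following NCI protocols. The read-out was percent increase in life span (ILS). T/C ≥125% was taken as significant.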

Mus musculus [2] = experiment: Percent increase in median life span of BDF1 mice with P-388 leukemia at dose 12.5 mg/kg administered intraperitoneally; conditions: BDF1, P388, ip, route intraperitoneal
Mus musculus [3] = organism: Mus musculus; experiment: Anticancer activity measured as the number of survivors of the total treated mice with P-388 leukemia at 30 days.
How it was run: (§2)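 BDF1 or CDF1 mice given 10^6 ascitic P-388 leukemia cells ip, then treated ip on days 1, 5 and 9. Cures are survivors over total treated at 30 days.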

Mus musculus [4] = organism: Mus musculus; experiment: Number of survivors of the total treated mice with B-16 melanoma, at 60 days.
How it was run: (§3)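 BDF1 mice were implanted ip with a homogenate from 0.05 g of B-16 melanoma and dosed ip on days 1-9. Cures are survivors over total at 60 days.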

Mus musculus [5] = organism: Mus musculus; experiment: Cures is the number of survivors of the total treated mice (10) with B-16 melanoma, at 60 days.; how it was run: as §3
Mus musculus [6] = experiment: Percent increase in median life span of BDF1 mice with P-388 leukemia at dose 6.25 mg/kg administered intraperitoneally; conditions: BDF1, P388, ip, route intraperitoneal
Mus musculus [7] = experiment: Percent increase in median life span of BDF1 mice with B-16 melanoma at dose 1.5 mg/kg administered intraperitoneally; conditions: BDF1, B16, ip, route intraperitoneal; how it was run: as §1
Mus musculus [8] = organism: Mus musculus; experiment: Cures is the number of survivors of the total treated mice (6) with P-388 leukemia, at 30 days.; how it was run: as §2
Mus musculus [9] = experiment: Percent increase in median life span of BDF1 mice with P-388 leukemia at dose 3.1 mg/kg administered intraperitoneally; conditions: BDF1, P388, ip, route intraperitoneal
Mus musculus [10] = experiment: Percent increase in median life span of BDF1 mice with B-16 melanoma at dose 3.1 mg/kg administered intraperitoneally; conditions: BDF1, B16, ip, route intraperitoneal; how it was run: as §1
Mus musculus [11] = experiment: Percent increase in median life span of BDF1 mice with P-388 leukemia at dose 25 mg/kg administered intraperitoneally; conditions: BDF1, P388, ip, route intraperitoneal
Mus musculus [12] = experiment: Percent increase in median life span of BDF1 mice with B-16 melanoma at dose 6.00 mg/kg administered intraperitoneally; conditions: BDF1, B16, ip, route intraperitoneal; how it was run: as §1
Mus musculus [13] = experiment: Percent tumor inhibition at non-lethal dose was determined in BDF1 mice with madison lung 109 leukemia; 1, 5, 9 days of sc treatment relative to tumor inoculation
Mus musculus [14] = organism: Mus musculus; experiment: Cures is the number of survivors of the total treated mice (20) with Colon 26, at 60 days.
Mus musculus [15] = organism: Mus musculus; experiment: Cures is the number of survivors of the total treated mice (42) with P-388 leukemia, at 30 days.; how it was run: as §2
Mus musculus [16] = experiment: Percent increase in median life span of BDF1 mice with L-1210 leukemia at dose 12.5 mg/kg administered intraperitoneally; 1, 5, 9 days of ip treatment relative to tumor inoculation; conditions: BDF1, L1210, ip, 216 h, route intraperitoneal
How it was run: (§4)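 BDF1 or CDF1 mice given 10^6 ascitic leukemia cells ip, then dosed ip on days 1, 5 and 9. Read-out is percent increase in life span versus untreated controls. Cures were scored as survivors/total at 30 days; when cures reached 50% or more, the run was extended until a specific ILS could be calculated. T/C ≥125% counted as significant.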

Mus musculus [17] = experiment: Percent increase in median life span of BDF1 mice with Colon 26 at dose 6.2 mg/kg administered intraperitoneally; Range is 114-150%; 1, 5, 9 days of ip treatment relative to tumor inoculation; conditions: BDF1, Colon 26, ip, 216 h, route intraperitoneal
Mus musculus [18] = experiment: Percent increase in median life span of BDF1 mice with P-388 leukemia at dose 12.5 mg/kg administered intraperitoneally; 1, 5, 9 days of ip treatment relative to tumor inoculation; conditions: BDF1, P388, ip, 216 h, route intraperitoneal; how it was run: as §4
Mus musculus [19] = experiment: Percent increase in median life span of BDF1 mice with B-16 melanoma at dose 6 mg/kg administered intraperitoneally; range 98-122%; 1-9 days of ip treatment relative to tumor inoculation; conditions: BDF1, B16, ip, route intraperitoneal; how it was run: as §1
Mus musculus [20] = experiment: Cures is the number of survivors of the total treated mice (6) with advanced L-1210 leukemia; treatment day +2 iv
How it was run: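 Advanced L-1210 leukemia, treated iv once on day +2 relative to tumor inoculation.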

Mus musculus [21] = organism: Mus musculus; experiment: Percent increase in median life span of BDF1 mice with advanced L-1210 leukemia
Mus musculus [22] = organism: Mus musculus; experiment: Cures is the number of survivors of the total treated mice (10) with P-388 leukemia, at 30 days.; how it was run: as §2
Mus musculus [23] = organism: Mus musculus; experiment: Cures is the number of survivors of the total treated mice (17) with L-1210 leukemia, at 30 days.
Mus musculus [24] = experiment: Percent increase in median life span of BDF1 mice with advanced P-388 leukemia at dose 12.5 mg/kg administered intraperitoneally; 4, 8, 12 days of ip treatment relative to tumor inoculation; conditions: P388, ip, 288 h, route intraperitoneal
Mus musculus [25] = organism: Mus musculus; experiment: Cures is the number of survivors of the total treated mice (10) with advanced B-16 melanoma, at 30 days.
Mus musculus [26] = experiment: Percent increase in median life span of BDF1 mice with madison lung 109 leukemia administered intraperitoneally
Mus musculus [27] = experiment: Percent increase in median life span of BDF1 mice with advanced B-16 melanoma at dose 12.5 mg/kg administered intraperitoneally; 5, 9, 13 days of ip treatment relative to tumor inoculation; conditions: BDF1, B16, ip, 312 h, route intraperitoneal
Mus musculus [28] = organism: Mus musculus; experiment: Cures is the number of survivors of the total treated mice (20) with B-16 melanoma, at 60 days.; how it was run: as §3
Mus musculus [29] = experiment: Percent increase in median life span of BDF1 mice with P-388 leukemia at dose 50 mg/kg administered intraperitoneally; conditions: BDF1, P388, ip, route intraperitoneal
Mus musculus [30] = organism: Mus musculus; experiment: Cures is the number of survivors of the total treated mice (6) with P-388 leukemia, at 60 days.
Mus musculus [31] = experiment: Percent increase in median life span of BDF1 mice with advanced L-1210 leukemia at dose 6.2 mg/kg administered intraperitoneally; treatment day +2 iv; conditions: L1210
Mus musculus [32] = organism: Mus musculus; experiment: Cures is the number of survivors of the total treated mice (8) with Colon 26, at 60 days.
Mus musculus [33] = experiment: Percent increase in median life span of BDF1 mice with P-388 leukemia at dose 6.25 mg/kg administered intraperitoneally; 1, 5, 9 days of ip treatment relative to tumor inoculation; conditions: BDF1, P388, ip, 216 h, route intraperitoneal; how it was run: as §4
Mus musculus [34] = experiment: Percent increase in median life span of BDF1 mice with B-16 melanoma at dose 3 mg/kg administered intraperitoneally; 1-9 days of ip treatment relative to tumor inoculation; conditions: BDF1, B16, ip, route intraperitoneal; how it was run: as §1
Mus musculus [35] = organism: Mus musculus; experiment: Cures is the number of survivors of the total treated mice (6) with advanced L-1210 leukemia, at 30 days.
How it was run: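 Advanced L-1210 leukemia, with ip treatment on days 5, 9 and 13 relative to tumor inoculation.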

Mus musculus [36] = experiment: Percent increase in median life span of BDF1 mice with Colon 26 at dose 3.1 mg/kg administered intraperitoneally; 1, 5, 9 days of ip treatment relative to tumor inoculation; conditions: BDF1, Colon 26, ip, 216 h, route intraperitoneal
Mus musculus [37] = experiment: Percent increase in median life span of BDF1 mice with B-16 melanoma at dose 6.25 mg/kg administered intraperitoneally; conditions: BDF1, B16, ip, route intraperitoneal; how it was run: as §1

Br.Br.CN(/N=C/c1c2ccccc2c(/C=N/N(C)C(=N)N)c2ccccc12)C(=N)N
ILS at 6 mg/kg (Mus musculus [1]): 50%
ILS at 12.5 mg/kg (Mus musculus [2]): 91%
Cures (Mus musculus [3]): 0
Cures (Mus musculus [4]): 0

Cl.Cl.Clc1cccc2c(/C=N/NC3=NCCN3)c3ccccc3c(/C=N/NC3=NCCN3)c12
Cures (Mus musculus [5]): 3
ILS at 6.25 mg/kg (Mus musculus [6]): 186%
ILS at 1.5 mg/kg (Mus musculus [7]): 153%
Cures (Mus musculus [8]): 3

Cl.Cl.Fc1ccc2c(/C=N/NC3=NCCN3)c3cc(F)ccc3c(/C=N/NC3=NCCN3)c2c1
ILS at 3.1 mg/kg (Mus musculus [9]): 135%
ILS at 3.1 mg/kg (Mus musculus [10]): 111%
Cures (Mus musculus [5]): 1
Cures (Mus musculus [8]): 1

CN(C)C(=N)N/N=C/c1c2ccccc2c(/C=N/N=C(\N)N(C)C)c2cc(Cl)ccc12.Cl.Cl
ILS at 6 mg/kg (Mus musculus [1]): 39%
ILS at 12.5 mg/kg (Mus musculus [2]): 82%
Cures (Mus musculus [3]): 0
Cures (Mus musculus [4]): 0

CN(C)CCCCC/N=C(\S)N/N=C/c1c2ccccc2c(/C=N/N/C(S)=N/CCCCCN(C)C)c2ccccc12.Cl.Cl
ILS at 25 mg/kg (Mus musculus [11]): 48%
Cures (Mus musculus [3]): 0
ILS at 6 mg/kg (Mus musculus [12]): 97%
Cures (Mus musculus [4]): 0

C(=N\NC1=NCCN1)/c1c2ccccc2c(/C=N/NC2=NCCN2)c2ccccc12 [BISANTRENE]
Inhibition (Mus musculus [13]): 20%
Cures (Mus musculus [14]): 6
Cures (Mus musculus [15]): 17
ILS at 12.5 mg/kg (Mus musculus [16]): 62%
ILS at 6.2 mg/kg (Mus musculus [17]): 114%
ILS at 12.5 mg/kg (Mus musculus [18]): 137%
ILS at 6 mg/kg (Mus musculus [19]): 122%
Cures (Mus musculus [20]): 0
ILS (Mus musculus [21]): 48%
Cures (Mus musculus [22]): 2
Cures (Mus musculus [23]): 0
Cures (Mus musculus [8]): 0
ILS at 12.5 mg/kg (Mus musculus [24]): 76%
Cures (Mus musculus [25]): 2
ILS (Mus musculus [26]): <25%
ILS at 12.5 mg/kg (Mus musculus [27]): 54%
Cures (Mus musculus [28]): 2

Cl.Cl.N=C(N/N=C/c1c2ccccc2c(/C=N/NC(=N)Nc2ccccc2)c2ccccc12)Nc1ccccc1
ILS at 6 mg/kg (Mus musculus [1]): 50%
ILS at 50 mg/kg (Mus musculus [29]): 67%
Cures (Mus musculus [3]): 0
Cures (Mus musculus [4]): 0

C(=N\NC1=NCCN1)/c1c2ccccc2c(/C=N/NC2=NCCN2)c2c1ccc1ccccc12.Cl.Cl
Cures (Mus musculus [30]): 1
ILS at 12.5 mg/kg (Mus musculus [2]): 90%
Cures (Mus musculus [4]): 0

Cl.Cl.Clc1ccc2c(/C=N/NC3=NCCCN3)c3ccccc3c(/C=N/NC3=NCCCN3)c2c1
ILS at 6.2 mg/kg (Mus musculus [31]): 28%
Inhibition (Mus musculus [13]): 16%
Cures (Mus musculus [32]): 1
Cures (Mus musculus [5]): 6
ILS at 6.25 mg/kg (Mus musculus [33]): 127%
ILS at 12.5 mg/kg (Mus musculus [24]): 80%
ILS at 3 mg/kg (Mus musculus [34]): 194%
ILS (Mus musculus [26]): <25%
Cures (Mus musculus [35]): 0
ILS at 3.1 mg/kg (Mus musculus [36]): 175%

C(=N\NC1=NCCN1)/c1c2ccccc2c(/C=N/NC2=NCCN2)c2cc3ccccc3cc12.Cl.Cl
ILS at 6.25 mg/kg (Mus musculus [37]): 136%
Cures (Mus musculus [5]): 1
ILS at 12.5 mg/kg (Mus musculus [2]): 91%
Cures (Mus musculus [3]): 0
